Experimental data from ChEMBL document CHEMBL1649398, “Synthesis and evaluation of tumor cell growth inhibition of methyl 3-amino-6-[(hetero)arylethynyl]thieno[3,2-b]pyridine-2-carboxylates. Structure-activity relationships, effects on the cell cycle and apoptosis” (Eur J Med Chem, 2011).

Experiments:
MCF7 = test: Growth inhibition of human MCF7 cells after 48 hrs by SRB assay; type: functional; settings: MCF7, 48 h
Method in brief: (§1)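 Adherent cells kept in RPMI-1640 with 5% heat-inactivated FBS, 2 mM glutamine and antibiotics at 37 °C, 5% CO₂. Plated at 1.5 ×10⁵ cells/mL (MCF-7) or 0.75 ×10⁵ cells/mL (A375-C5, NCI-H460) and grown 24 h. […] TCA fixation, SRB stain, absorbance 492 nm. GI₅₀ is 50% inhibition of net growth; mean ± SEM, three experiments in duplicate.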

[1] = Growth inhibition of human A375-C5 cells after 48 hrs by SRB assay; type: functional; settings: A375-C5, 48 h; method in brief: as §1
NCI-H460 [2] = test: Growth inhibition of human NCI-H460 cells after 48 hrs by SRB assay; type: functional; settings: NCI-H460, 48 h; method in brief: as §1
NCI-H460 [3] = test: Cell cycle arrest in human NCI-H460 cells assessed as accumulation at G0/G1 phase at GI50 after 48 hrs by flow cytometry; type: functional
NCI-H460 [4] = test: Cell cycle arrest in human NCI-H460 cells assessed as accumulation at S phase at GI50 after 48 hrs by flow cytometry; type: functional
NCI-H460 [5] = test: Cell cycle arrest in human NCI-H460 cells assessed as accumulation at G2/M phase at GI50 after 48 hrs by flow cytometry; type: functional
NCI-H460 [6] = test: Induction of apoptosis in human NCI-H460 cells at GI50 after 48 hrs by V-FITC/propidium iodide staining-based flow cytometry; type: functional
[7] = Solubility of the compound in DMSO at 150 uM; type: physicochemical

GI50 (MCF7) [µM]	GI50 (NCI-H460 [2]) [µM]	solubility [7]	Compound	GI50 [1] [µM]	Activity (NCI-H460 [3]) [%]	Activity (NCI-H460 [4]) [%]	Activity (NCI-H460 [5]) [%]	Activity (NCI-H460 [6]) [%]
> 150	> 150		COC(=O)c1sc2cc(C#Cc3cccnc3)cnc2c1N	> 150				
27.7	24.8		COC(=O)c1sc2cc(C#Cc3ccsc3)cnc2c1N	29.6				
> 150	> 150		COC(=O)c1sc2cc(C#Cc3ccccc3)cnc2c1N	> 150				
> 47.3	> 47.3		COC(=O)c1sc2cc(C#Cc3ccccc3OC)cnc2c1N	> 47.3				
33.4	49		COC(=O)c1sc2cc(C#Cc3cccc(OC)c3)cnc2c1N	> 75				
0.46	0.32		COC(=O)c1sc2cc(C#Cc3ccc(OC)cc3)cnc2c1N	> 37.5	59.7	22	18.3	18.7
4.1	5.7		COC(=O)c1sc2cc(C#Cc3ccccc3N)cnc2c1N	3.1	54.7	23.1	24.6	25.3
10.8	11.5		COC(=O)c1sc2cc(C#Cc3cccc(N)c3)cnc2c1N	11.6				
2.6	8.9		COC(=O)c1sc2cc(C#Cc3ccc(N)cc3)cnc2c1N	4.8	68	18.6	13.4	17
20.6	16.6		COC(=O)c1sc2cc(C#Cc3ccc(N(C)C)cc3)cnc2c1N	17.7				
> 150	> 150		COC(=O)c1sc2cc(C#Cc3ccccc3F)cnc2c1N	> 150				
29	24		COC(=O)c1sc2cc(C#Cc3ccc(F)cc3)cnc2c1N	48.4				
37.4	34.9		COC(=O)c1sc2cc(C#Cc3ccccn3)cnc2c1N	13.9				
			C[S+](C)[O-] [DIMETHYL SULFOXIDE]		55.1	28.8	16.1	12.2
		Insoluble	COc1cccc2c1C(=O)c1c(O)c3c(c(O)c1C2=O)C[C@@](O)(C(=O)CO)C[C@@H]3O[C@H]1C[C@H](N)[C@H](O)[C@H](C)O1 [DOXORUBICIN]					
